Experimental data taken from article PMC8189251 (ACS chemical biology, 2021).

Experiments:
[1] = system: U2 snRNP; settings: bypassed by an ATP-dependent rearrangement; cited from earlier work
[2] = molecular target: T1, SF3B (Homo sapiens, UniProt O75533+Q7RTV0); type: biochemical; settings: for splicing efficiency, first incubation at 30°C compared to 4°C before excess iHB: 1 μM inhibitor, then 100 μM iHB
[3] = system: U2 snRNA; assay: RNase H cleavage analysis of U2 snRNA accessibility in nuclear extract; type: biochemical, human; settings: 1 μM, 10 minutes at 30°C
In short: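 HeLa nuclear extract (40%), ATP-depleted 10 min at 30°C, in 60 mM potassium glutamate, 2 mM Mg acetate, 0.1 mg/mL tRNA, ±2 mM ATP, with test compound or DMSO, 10 min, 30°C. Oligos against U2 nt 24–38 or 32–46 (5 μM) were added for 15 min for endogenous RNase H cleavage, then DNase-removed. Read-out: primer extension (³²P primer, U2 97–117; MMLV RT, 53°C, 30 min), denaturing gel, phosphorimaging.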

[4] = molecular target: T1, SF3B; settings: cited from earlier work; for splicing products with inhibitor alone: 1 μM inhibitor alone in in vitro splicing reaction

SMILES	effect on U2 snRNPs ability to engage an oligo containing the branch sequence [1]	splicing efficiency, inhibitor incubated before excess iHB competitor ([2]; 1 μM inhibitor 10 min, then 100 μM iHB 10 min)	splicing products, inhibitor followed by DMSO ([2]; 1 μM inhibitor 10 min, then DMSO 10 min, 4°C)	splicing efficiency, first incubation at 30°C compared to 4°C before excess iHB [2]	off-rate ([2]; inferred from order of addition, not direct binding)	effect on ATP-dependent changes in U2 snRNA cleavage [3]	splicing products with inhibitor alone [4]	IC50 ([4]; read-out: IC50 value for in vitro splicing, HeLa nuclear extract)
CC[C@H](O)[C@@H](C)[C@H]1O[C@@H]1C[C@@](C)(O)/C=C/C=C(\C)[C@H]1OC(=O)C[C@H](O)CC[C@@](C)(O)[C@@H](OC(=O)N2CCN(C3CCCCCC3)CC2)/C=C/[C@@H]1C [E7107]	inhibits							
CO[C@]1(C)C[C@@]2(CO2)[C@H](O)[C@@H](/C=C/C(C)=C/C[C@@H]2O[C@H](C)[C@H](NC(=O)/C=C\[C@H](C)OC(C)=O)C[C@@H]2C)O1 [SSA, spliceostatin A]		greatly reduced	no splicing products	lower	very slow	does not interfere	not detected	
CO[C@H]([C@@H](C)[C@H]1O[C@]1(C)C[C@H](C)/C=C/C=C(\C)[C@H]1O[C@@H](CC(=O)O)CC[C@@H]1C)[C@@H](C)O [compound 1, herboxidiene]				lower			not detected	0.3 µM
